According to ChEMBL document CHEMBL4196105, “Discovery of β-Arrestin Biased Ligands of 5-HT7R” (J Med Chem, 2018):
The source made the active and inactive calls. The calls are words filed in the database; no cut-off is given here.

Legend:
[1] = target: T1, 5-hydroxytryptamine receptor 1A (Homo sapiens, UniProt P08908); experiment: Displacement of [3H]LSD from human 5-HT1A receptor expressed in HEK cell membranes after 1.5 hrs by microbeta scintillation counting method
T1 sequence (P08908 whole entry): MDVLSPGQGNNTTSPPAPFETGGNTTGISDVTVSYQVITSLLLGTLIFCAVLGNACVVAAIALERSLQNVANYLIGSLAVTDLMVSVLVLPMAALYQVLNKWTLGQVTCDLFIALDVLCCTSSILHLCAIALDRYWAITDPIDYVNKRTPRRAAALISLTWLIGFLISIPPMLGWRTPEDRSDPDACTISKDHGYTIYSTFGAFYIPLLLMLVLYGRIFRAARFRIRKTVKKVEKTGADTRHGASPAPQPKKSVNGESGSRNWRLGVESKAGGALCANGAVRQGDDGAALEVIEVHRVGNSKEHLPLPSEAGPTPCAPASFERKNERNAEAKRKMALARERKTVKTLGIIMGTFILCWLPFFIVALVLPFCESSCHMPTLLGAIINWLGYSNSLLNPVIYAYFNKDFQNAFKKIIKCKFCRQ
Method in brief: (§1)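 Radioligand binding performed by the NIMH Psychoactive Drug Screening Program. Crude membranes from cells expressing recombinant receptor, with [3H]LSD, in 50 mM Tris-HCl, 10 mM MgCl2, 1 mM EDTA, pH 7.4. Eleven test concentrations. Incubated 1.5 h at room temperature, protected from light. Filtered onto PEI-soaked GF/B filters, then scintillation counting. IC50 converted to Ki; at least three experiments in triplicate.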

[2] = target: 5-hydroxytryptamine receptor 1B (Homo sapiens, UniProt P28222); experiment: Displacement of [3H]LSD from human 5-HT1B receptor expressed in HEK cell membranes after 1.5 hrs by microbeta scintillation counting method; method in brief: as §1
[3] = target: 5-hydroxytryptamine receptor 1D (Homo sapiens, UniProt P28221); experiment: Displacement of [3H]LSD from human 5-HT1D receptor expressed in HEK cell membranes after 1.5 hrs by microbeta scintillation counting method; method in brief: as §1
[4] = target: 5-hydroxytryptamine receptor 1E (Homo sapiens, UniProt P28566); experiment: Displacement of [3H]LSD from human 5-HT1E receptor expressed in HEK cell membranes after 1.5 hrs by microbeta scintillation counting method; method in brief: as §1
[5] = target: 5-hydroxytryptamine receptor 2A (Homo sapiens, UniProt P28223); experiment: Displacement of [3H]LSD from human 5-HT2A receptor expressed in HEK cell membranes after 1.5 hrs by microbeta scintillation counting method; method in brief: as §1
[6] = target: 5-hydroxytryptamine receptor 2B (Homo sapiens, UniProt P41595); experiment: Displacement of [3H]LSD from human 5-HT2B receptor expressed in HEK cell membranes after 1.5 hrs by microbeta scintillation counting method
[7] = target: T2, 5-hydroxytryptamine receptor 2C (Homo sapiens, UniProt P28335); experiment: Displacement of [3H]LSD from human 5-HT2C receptor expressed in HEK cell membranes after 1.5 hrs by microbeta scintillation counting method; method in brief: as §1
T2 sequence (P28335 whole entry): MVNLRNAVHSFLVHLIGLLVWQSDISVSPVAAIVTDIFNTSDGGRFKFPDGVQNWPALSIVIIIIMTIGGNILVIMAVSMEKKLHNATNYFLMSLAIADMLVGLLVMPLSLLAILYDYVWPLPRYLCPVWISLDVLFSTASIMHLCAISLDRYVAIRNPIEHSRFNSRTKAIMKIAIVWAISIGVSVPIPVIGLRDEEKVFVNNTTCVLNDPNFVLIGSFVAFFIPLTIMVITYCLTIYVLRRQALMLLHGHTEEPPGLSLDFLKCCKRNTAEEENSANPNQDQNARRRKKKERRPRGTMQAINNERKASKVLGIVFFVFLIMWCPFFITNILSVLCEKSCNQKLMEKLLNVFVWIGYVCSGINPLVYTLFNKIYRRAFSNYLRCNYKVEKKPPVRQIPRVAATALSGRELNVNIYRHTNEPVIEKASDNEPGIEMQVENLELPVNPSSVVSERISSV

[8] = target: T3, 5-hydroxytryptamine receptor 3A (Homo sapiens, UniProt P46098); experiment: Displacement of [3H]LSD from human 5-HT3 receptor expressed in HEK cell membranes after 1.5 hrs by microbeta scintillation counting method; method in brief: as §1
T3 sequence (P46098 whole entry): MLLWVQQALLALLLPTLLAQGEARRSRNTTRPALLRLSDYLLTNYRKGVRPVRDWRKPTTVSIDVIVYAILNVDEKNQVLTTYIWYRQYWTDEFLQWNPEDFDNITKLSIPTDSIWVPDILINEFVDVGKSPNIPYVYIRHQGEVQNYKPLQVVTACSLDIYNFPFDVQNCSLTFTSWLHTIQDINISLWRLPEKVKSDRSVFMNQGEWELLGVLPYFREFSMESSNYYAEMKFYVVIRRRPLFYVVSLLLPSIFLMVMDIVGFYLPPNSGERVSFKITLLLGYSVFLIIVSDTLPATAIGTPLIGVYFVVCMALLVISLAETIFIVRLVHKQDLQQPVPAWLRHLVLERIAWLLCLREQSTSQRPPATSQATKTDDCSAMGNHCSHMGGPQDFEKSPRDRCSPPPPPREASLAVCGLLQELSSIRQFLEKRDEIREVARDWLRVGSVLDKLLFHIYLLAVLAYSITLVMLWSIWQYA

[9] = target: 5-hydroxytryptamine receptor 4 (Homo sapiens, UniProt Q13639); experiment: Displacement of [3H]LSD from human 5-HT4 receptor expressed in HEK cell membranes after 1.5 hrs by microbeta scintillation counting method; method in brief: as §1
[10] = target: 5-hydroxytryptamine receptor 5A (Homo sapiens, UniProt P47898); experiment: Displacement of [3H]LSD from human 5-HT5A receptor expressed in HEK cell membranes after 1.5 hrs by microbeta scintillation counting method; method in brief: as §1
[11] = target: 5-hydroxytryptamine receptor 6 (Homo sapiens, UniProt P50406); experiment: Displacement of [3H]LSD from human 5-HT6 receptor expressed in HEK cell membranes after 1.5 hrs by microbeta scintillation counting method; method in brief: as §1
Homo sapiens [12] = species on record: Homo sapiens; experiment: Selectivity index, ratio of Ki for human 5-HT2A receptor to Ki for human 5-HT7 receptor
Method in brief: (§2)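 Selectivity index taken as Ki at the other 5-HT receptor subtype divided by Ki at 5-HT7R, each from [3H]LSD membrane binding run by the NIMH PDSP. Ki values are means of at least three experiments in triplicate.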

Homo sapiens [13] = species on record: Homo sapiens; experiment: Selectivity index, ratio of Ki for human 5-HT2B receptor to Ki for human 5-HT7 receptor; method in brief: as §2
Homo sapiens [14] = species on record: Homo sapiens; experiment: Selectivity index, ratio of Ki for human 5-HT2C receptor to Ki for human 5-HT7 receptor; method in brief: as §2
Homo sapiens [15] = species on record: Homo sapiens; experiment: Selectivity index, ratio of Ki for human 5-HT3 receptor to Ki for human 5-HT7 receptor; method in brief: as §2
Homo sapiens [16] = species on record: Homo sapiens; experiment: Selectivity index, ratio of Ki for human 5-HT5A receptor to Ki for human 5-HT7 receptor; method in brief: as §2
[17] = target: T4, 5-hydroxytryptamine receptor 7 (Homo sapiens, UniProt P34969); experiment: Inverse agonist activity at human 5-HT7 receptor expressed in HEK293 cells assessed as decrease in Gs protein-mediated cAMP accumulation by luminescence-based assay; assay type: functional, cell-based
Method in brief: (§3)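 HEK293 cells transiently transfected by calcium phosphate with human 5-HT7R and GloSensor-22F cAMP biosensor. After 5-6 h recovery, loaded with GloSensor reagent in HBSS/20 mM HEPES, pH 7.4. Test compounds at 0.01 nM-100 μM final; antagonist mode uses 5-HT stimulation. Luminescence read. Data normalised to 5-HT or SB269970 (100%) and vehicle (0%). Three experiments, at least triplicate.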

[18] = target: T4, 5-hydroxytryptamine receptor 7; experiment: Antagonist activity at human 5-HT7 receptor expressed in HEK293 cells assessed as inhibition of Gs protein-mediated cAMP accumulation by luminescence-based assay relative to SB269970; assay type: functional, cell-based; method in brief: as §3
[19] = target: T4, 5-hydroxytryptamine receptor 7; experiment: Agonist activity at tTA containing TCS cleavage site-fused 5-HT7 receptor (unknown origin) expressed in tTA-dependent luciferase reporter/TEV-fused beta-arrestin2 expressing HTLA cells assessed as induction of beta-arrestin2 recruitment after 22 hrs by Tango assay relative to 5-HT; assay type: functional, cell-based
Method in brief: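 HTLA cells (HEK293 stably expressing tTA-dependent luciferase reporter and β-arrestin2-TEV) transiently transfected with 5-HT7R-TCS-tTA. Plated in 1% dialysed FBS medium for 6 h, then given test compounds at 0.01 nM-100 μM final, about 22 h. Antagonist mode adds 1 μM 5-HT. BrightGlo luminescence read. Normalised to 5-HT (100%) and vehicle (0%). Three experiments, at least triplicate.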

[20] = target: T4, 5-hydroxytryptamine receptor 7; experiment: Antagonist activity at tTA containing TCS cleavage site-fused 5-HT7 receptor (unknown origin) expressed in tTA-dependent luciferase reporter/TEV-fused beta-arrestin2 expressing HTLA cells assessed as inhibition of 5-HT-induced beta-arrestin2 recruitment after 22 hrs by Tango assay; assay type: functional, cell-based
[21] = target: T4, 5-hydroxytryptamine receptor 7
[22] = target: T4, 5-hydroxytryptamine receptor 7; remark: listed apart in the source
Mus musculus [23] = experiment: Sleep promoting activity in C57B1/6J mouse assessed as decrease in total rapid eye movement sleep time at 30 mg/kg, ip measured over 8 hrs by electroencephalogram method; assay type: functional; design: scale not given: the % may be the effect or the level left
Method in brief: (§4)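 Adult male C57Bl/6J mice, 10 weeks old, with parietal EEG screw electrodes implanted under ketamine. EEG and EMG recorded for 8 h from 9 AM, starting one day before dosing as baseline. On test day, 30 mg/kg i.p. at the start of the light phase, with EEG/EMG recorded for 8 h and scored in 2-h bins. n = 6-9 per group; mean ± SEM versus vehicle.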

Mus musculus [24] = experiment: Sleep promoting activity in C57B1/6J mouse assessed as duration of total non-rapid eye movement sleep time at 30 mg/kg, ip measured over 8 hrs by electroencephalogram method (reference value: 252 +/- 22.7 mins); assay type: functional; method in brief: as §4
Homo sapiens [25] = species on record: Homo sapiens; experiment: Selectivity index, ratio of Ki for human 5-HT1D receptor to Ki for human 5-HT7 receptor; method in brief: as §2
Homo sapiens [26] = species on record: Homo sapiens; experiment: Selectivity index, ratio of Ki for human 5-HT1E receptor to Ki for human 5-HT7 receptor; method in brief: as §2
Homo sapiens [27] = species on record: Homo sapiens; experiment: Selectivity index, ratio of Ki for human 5-HT6 receptor to Ki for human 5-HT7 receptor; method in brief: as §2
[28] = target: T4, 5-hydroxytryptamine receptor 7; experiment: Displacement of [3H]LSD from human 5-HT7 receptor expressed in HEK cell membranes after 1.5 hrs by microbeta scintillation counting method
[29] = target: T4, 5-hydroxytryptamine receptor 7; experiment: Displacement of [3H]LSD from human 5-HT7 receptor expressed in HEK cell membranes at 10 uM after 1.5 hrs by microbeta scintillation counting method
Method in brief: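 [3H]LSD binding to recombinant 5-HT7R membranes in Tris-HCl/MgCl2/EDTA buffer, pH 7.4, 1.5 h at room temperature, filtration and scintillation counting. Percent inhibition at a single 10 μM test concentration.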

Sequence of 5-hydroxytryptamine receptor 2B (P41595 whole entry): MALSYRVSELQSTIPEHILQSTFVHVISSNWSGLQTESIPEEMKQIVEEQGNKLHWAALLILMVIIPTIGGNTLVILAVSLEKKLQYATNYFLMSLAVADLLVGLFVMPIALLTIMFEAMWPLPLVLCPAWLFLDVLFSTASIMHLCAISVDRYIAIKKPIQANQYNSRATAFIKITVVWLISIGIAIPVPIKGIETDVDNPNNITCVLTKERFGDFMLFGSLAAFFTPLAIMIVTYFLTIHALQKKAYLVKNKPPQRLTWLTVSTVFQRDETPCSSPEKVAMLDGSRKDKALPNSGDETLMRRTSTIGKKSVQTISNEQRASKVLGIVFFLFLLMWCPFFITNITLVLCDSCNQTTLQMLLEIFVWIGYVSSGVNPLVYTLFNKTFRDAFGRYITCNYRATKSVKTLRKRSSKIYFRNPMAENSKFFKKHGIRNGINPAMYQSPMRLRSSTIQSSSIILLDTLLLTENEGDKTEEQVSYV
Sequence of 5-hydroxytryptamine receptor 1E (P28566 whole entry): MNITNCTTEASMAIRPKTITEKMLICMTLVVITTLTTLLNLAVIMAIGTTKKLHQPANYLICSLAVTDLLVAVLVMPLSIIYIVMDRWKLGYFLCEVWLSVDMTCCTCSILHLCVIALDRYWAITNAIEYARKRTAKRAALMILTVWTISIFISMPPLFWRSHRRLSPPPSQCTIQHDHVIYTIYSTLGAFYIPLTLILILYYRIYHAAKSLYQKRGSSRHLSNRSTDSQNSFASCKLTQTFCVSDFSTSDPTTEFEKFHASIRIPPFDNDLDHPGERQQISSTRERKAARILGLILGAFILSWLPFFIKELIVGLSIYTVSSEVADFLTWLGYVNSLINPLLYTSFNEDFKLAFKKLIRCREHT
Sequence of 5-hydroxytryptamine receptor 2A (P28223 whole entry): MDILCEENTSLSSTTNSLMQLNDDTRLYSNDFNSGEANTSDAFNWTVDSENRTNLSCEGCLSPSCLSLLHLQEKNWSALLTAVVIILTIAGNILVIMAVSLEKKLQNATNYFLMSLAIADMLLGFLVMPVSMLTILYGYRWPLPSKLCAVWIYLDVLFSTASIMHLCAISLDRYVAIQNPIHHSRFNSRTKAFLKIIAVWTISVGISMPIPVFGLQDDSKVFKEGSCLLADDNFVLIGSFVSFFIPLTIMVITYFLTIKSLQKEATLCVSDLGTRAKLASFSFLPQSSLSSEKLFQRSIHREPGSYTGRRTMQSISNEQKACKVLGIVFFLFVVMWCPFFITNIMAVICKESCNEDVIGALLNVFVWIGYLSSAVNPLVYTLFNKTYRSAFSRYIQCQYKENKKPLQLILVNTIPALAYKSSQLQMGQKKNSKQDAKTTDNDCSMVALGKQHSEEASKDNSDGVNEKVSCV
Sequence of 5-hydroxytryptamine receptor 6 (P50406 whole entry): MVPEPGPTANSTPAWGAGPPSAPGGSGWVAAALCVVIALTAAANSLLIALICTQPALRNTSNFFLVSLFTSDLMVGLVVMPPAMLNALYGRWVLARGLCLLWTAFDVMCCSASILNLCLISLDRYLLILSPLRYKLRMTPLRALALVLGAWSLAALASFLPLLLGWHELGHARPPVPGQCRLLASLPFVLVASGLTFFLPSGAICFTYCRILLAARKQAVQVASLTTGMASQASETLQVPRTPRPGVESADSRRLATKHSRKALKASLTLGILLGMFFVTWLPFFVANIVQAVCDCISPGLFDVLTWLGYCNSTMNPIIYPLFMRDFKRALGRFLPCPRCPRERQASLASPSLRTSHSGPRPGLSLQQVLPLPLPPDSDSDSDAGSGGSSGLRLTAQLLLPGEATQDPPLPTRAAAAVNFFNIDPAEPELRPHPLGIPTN
Sequence of 5-hydroxytryptamine receptor 1B (P28222 whole entry): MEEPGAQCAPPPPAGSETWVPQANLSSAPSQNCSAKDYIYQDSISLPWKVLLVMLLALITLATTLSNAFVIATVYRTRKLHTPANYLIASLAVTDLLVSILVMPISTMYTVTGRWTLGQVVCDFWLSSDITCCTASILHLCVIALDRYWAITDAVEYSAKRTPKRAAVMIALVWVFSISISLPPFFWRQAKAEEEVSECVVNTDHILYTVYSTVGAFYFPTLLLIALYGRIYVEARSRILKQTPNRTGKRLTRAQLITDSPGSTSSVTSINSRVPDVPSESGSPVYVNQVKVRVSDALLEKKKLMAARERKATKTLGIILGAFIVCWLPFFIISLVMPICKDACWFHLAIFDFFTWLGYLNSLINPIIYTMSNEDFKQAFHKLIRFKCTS
Sequence of 5-hydroxytryptamine receptor 1D (P28221 whole entry): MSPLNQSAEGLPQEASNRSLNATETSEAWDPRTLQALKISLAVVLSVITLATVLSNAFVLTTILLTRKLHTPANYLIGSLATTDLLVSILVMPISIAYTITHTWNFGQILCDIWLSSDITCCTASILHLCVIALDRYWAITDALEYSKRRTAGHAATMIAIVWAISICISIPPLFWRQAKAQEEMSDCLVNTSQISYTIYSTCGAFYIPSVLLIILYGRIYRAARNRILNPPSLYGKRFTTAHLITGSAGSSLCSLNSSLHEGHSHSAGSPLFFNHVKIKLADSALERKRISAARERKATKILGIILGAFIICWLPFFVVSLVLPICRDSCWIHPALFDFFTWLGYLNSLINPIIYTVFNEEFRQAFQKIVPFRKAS
Sequence of 5-hydroxytryptamine receptor 4 (Q13639 whole entry): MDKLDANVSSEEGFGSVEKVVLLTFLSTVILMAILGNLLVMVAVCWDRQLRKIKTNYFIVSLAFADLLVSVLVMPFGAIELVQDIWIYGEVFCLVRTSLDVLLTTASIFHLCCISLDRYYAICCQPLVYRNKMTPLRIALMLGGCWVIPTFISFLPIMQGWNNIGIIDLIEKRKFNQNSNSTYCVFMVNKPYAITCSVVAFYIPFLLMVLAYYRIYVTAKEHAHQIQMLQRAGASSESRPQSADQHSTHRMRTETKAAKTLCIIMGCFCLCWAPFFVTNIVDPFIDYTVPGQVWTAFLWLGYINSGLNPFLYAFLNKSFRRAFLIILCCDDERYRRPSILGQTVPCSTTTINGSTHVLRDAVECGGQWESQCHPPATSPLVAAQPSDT
Sequence of 5-hydroxytryptamine receptor 5A (P47898 whole entry): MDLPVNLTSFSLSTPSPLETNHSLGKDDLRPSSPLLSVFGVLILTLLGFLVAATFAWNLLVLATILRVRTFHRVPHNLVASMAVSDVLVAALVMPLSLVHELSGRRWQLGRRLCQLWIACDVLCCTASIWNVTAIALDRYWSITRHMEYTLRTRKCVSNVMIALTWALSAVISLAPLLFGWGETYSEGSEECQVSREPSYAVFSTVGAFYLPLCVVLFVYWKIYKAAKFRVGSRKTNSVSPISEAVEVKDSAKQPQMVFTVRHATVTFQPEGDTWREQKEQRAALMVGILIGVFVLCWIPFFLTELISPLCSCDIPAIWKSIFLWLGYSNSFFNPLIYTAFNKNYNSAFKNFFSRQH
T4 sequence (P34969 whole entry): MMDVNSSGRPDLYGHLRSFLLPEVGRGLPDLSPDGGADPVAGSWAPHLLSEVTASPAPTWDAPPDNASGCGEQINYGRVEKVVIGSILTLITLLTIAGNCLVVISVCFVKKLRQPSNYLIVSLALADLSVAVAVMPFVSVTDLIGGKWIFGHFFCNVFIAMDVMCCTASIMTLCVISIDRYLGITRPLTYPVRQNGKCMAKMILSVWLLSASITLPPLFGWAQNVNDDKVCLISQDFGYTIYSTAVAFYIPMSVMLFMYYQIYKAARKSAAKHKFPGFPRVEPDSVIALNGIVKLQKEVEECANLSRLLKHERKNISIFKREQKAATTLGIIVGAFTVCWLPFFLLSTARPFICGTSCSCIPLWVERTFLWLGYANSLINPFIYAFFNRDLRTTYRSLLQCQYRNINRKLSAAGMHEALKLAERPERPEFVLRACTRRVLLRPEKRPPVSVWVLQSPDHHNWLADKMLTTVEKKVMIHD

Ki [1] | Ki [2] | Ki [3] | Ki [4] | Ki [5] | Ki [6] | Ki [7] | Ki [8] | Ki [9] | Ki [10] | Ki [11] | Ratio Ki (Homo sapiens [12]) | Ratio Ki (Homo sapiens [13]) | Ratio Ki (Homo sapiens [14]) | Activity [17] | Imax [18] | Emax [19] | inhibition [20] | IC50 [21] | EC50 [22] | Compound | also measured
> 10 µM | > 10 µM | > 10 µM | > 10 µM | 0.471 µM | 0.505 µM | 0.785 µM | 0.703 µM | > 10 µM | 1.23 µM | > 10 µM | 8.9 | 9.5 | 14.8 | Active | 98% | 38.2% | inactive | 2.46 µM | 0.135 µM | Fc1ccc(-c2noc3c2CCNCC3)cc1 | Ratio Ki (Homo sapiens [15]): 13.3; Ratio Ki (Homo sapiens [16]): 23.2
– | – | – | – | – | – | – | – | – | – | – | – | – | – | Active | – | < 20% | – | – | – | CC1CCN(CC[C@H]2CCCN2S(=O)(=O)c2cccc(O)c2)CC1 | Activity (Mus musculus [23]): 37.1%; Time (Mus musculus [24]): 252 min
> 10 µM | > 10 µM | 0.165 µM | 0.89 µM | 0.159 µM | 0.106 µM | 0.296 µM | > 10 µM | > 10 µM | > 10 µM | 0.109 µM | 3.4 | 2.3 | 6.3 | Active | 97.4% | 50.9% | inactive | 2.56 µM | 0.165 µM | Cc1ccc(-c2n[nH]c3c2CCNCC3)cc1 | Ratio Ki (Homo sapiens [25]): 3.5; Ratio Ki (Homo sapiens [26]): 18.9; Ratio Ki (Homo sapiens [27]): 2.3
> 10 µM | > 10 µM | > 10 µM | > 10 µM | 0.399 µM | 0.247 µM | 1.1 µM | 0.303 µM | > 10 µM | > 10 µM | 0.36 µM | 5.7 | 3.5 | 15.7 | Active | 94.9% | 47.1% | inactive | 3.97 µM | 0.113 µM | Clc1ccc(-c2noc3c2CCNCC3)cc1 | Ratio Ki (Homo sapiens [15]): 4.3; Ratio Ki (Homo sapiens [27]): 5.1
– | – | – | – | – | – | – | – | – | – | – | – | – | – | – | – | – | – | – | – | Cc1ccccc1-c1noc2c1CCNCC2 | Ki [28]: > 10 µM; inhibition [29]: < 50%
